Results on 14 molecules are retold here after ChEMBL document CHEMBL4152262, “Design, synthesis and evaluation of novel multi-target-directed ligands for treatment of Alzheimer's disease based on coumarin and lipoic acid scaffolds” (Eur J Med Chem, 2018).

Test [1] has as its system PC-12. Briefly: Neuroprotection against H2O2-induced cell death in rat PC12 cells assessed as cell viability at 10 uM preincubated for 3 hrs followed by H2O2 stimulation measured after 2 hrs by MTT assay (reference value: 25.2 to 41.8%). Format: functional. The settings on record: read-out: Activity. On the technique in general: Tetrazolium assays rely on reduction of a dye to a coloured formazan, in cell work by metabolically active cells.

Test [2] deals with PC-12. Briefly: Neuroprotection against H2O2-induced cell death in rat PC12 cells assessed as cell viability at 50 uM preincubated for 3 hrs followed by H2O2 stimulation measured after 2 hrs by MTT assay (reference value: 25.2 to 41.8%). In kind it is functional. As to conditions: read-out: Activity.
For test [3], the system named is PC-12. Briefly: Neuroprotection against H2O2-induced cell death in rat PC12 cells assessed as cell viability at 0.1 uM preincubated for 3 hrs followed by H2O2 stimulation measured after 2 hrs by MTT assay (reference value: 25.2 to 41.8%). In kind it is functional. The settings on record: read-out: Activity.
In test [4] the target is Cholinesterase (Equus caballus, UniProt P81908). Briefly: Inhibition of equine serum BuChE using butyrylthiocholine iodide as substrate pretreated for 5 mins followed by substrate addition by Ellman's method. The procedure, abridged: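 Ellman assay with horse serum BuChE (5 IU/mL) in 0.1 M phosphate buffer pH 8.0 with DTNB. Compound was preincubated with enzyme 5 min, then butyrylthiocholine iodide was added. Absorbance read at 412 nm. IC50 from a log concentration vs % inhibition curve; triplicate runs.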
In general terms: DTNB colorimetry detects thiols as they appear.

Test [5] can be described thus: Inhibition of soybean 15-LOX assessed as reduction in conversion of linoleic acid to 13-hydroperoxylinoleic acid by spectrophotometric method. Set-up: species or system Glycine max. The procedure, abridged: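 Soybean lipoxygenase type 1-B (final 167 U/mL) with compound (DMSO stock diluted in 0.1 M phosphate buffer pH 8) and linoleic acid (134 mM in ethanol) at room temperature. Formation of 13-hydroperoxylinoleic acid followed spectrophotometrically at 234 nm.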

For test [6], the system named is PC-12. The test is described as follows: Neuroprotection against H2O2-induced cell death in rat PC12 cells assessed as cell viability at 20 uM preincubated for 3 hrs followed by H2O2 stimulation measured after 2 hrs by MTT assay (reference value: 25.2 to 41.8%). In kind it is functional. As to conditions: read-out: Activity.
For test [7], the system named is PC-12. Briefly: Neuroprotection against H2O2-induced cell death in rat PC12 cells assessed as increase in cell viability preincubated for 3 hrs followed by H2O2 stimulation measured after 2 hrs by MTT assay. Format: functional, cell-based.
The target of test [8] is Acetylcholinesterase (Electrophorus electricus, UniProt O42275). The test is described as follows: Inhibition of electric eel AChE using acetylthiocholine iodide as substrate pretreated for 5 mins followed by substrate addition by Ellman's method.
In test [9] the test system is PC-12. Briefly: Neuroprotection against H2O2-induced cell death in rat PC12 cells assessed as cell viability at 1 uM preincubated for 3 hrs followed by H2O2 stimulation measured after 2 hrs by MTT assay (reference value: 25.2 to 41.8%). The settings on record: read-out: Activity. In kind it is functional.
In test [10] the test system is PC-12. Briefly: Neuroprotection against H2O2-induced cell death in rat PC12 cells assessed as cell viability at 5 uM preincubated for 3 hrs followed by H2O2 stimulation measured after 2 hrs by MTT assay (reference value: 25.2 to 41.8%). The settings on record: read-out: Activity. In kind it is functional.

Chain of Acetylcholinesterase (O42275 whole entry): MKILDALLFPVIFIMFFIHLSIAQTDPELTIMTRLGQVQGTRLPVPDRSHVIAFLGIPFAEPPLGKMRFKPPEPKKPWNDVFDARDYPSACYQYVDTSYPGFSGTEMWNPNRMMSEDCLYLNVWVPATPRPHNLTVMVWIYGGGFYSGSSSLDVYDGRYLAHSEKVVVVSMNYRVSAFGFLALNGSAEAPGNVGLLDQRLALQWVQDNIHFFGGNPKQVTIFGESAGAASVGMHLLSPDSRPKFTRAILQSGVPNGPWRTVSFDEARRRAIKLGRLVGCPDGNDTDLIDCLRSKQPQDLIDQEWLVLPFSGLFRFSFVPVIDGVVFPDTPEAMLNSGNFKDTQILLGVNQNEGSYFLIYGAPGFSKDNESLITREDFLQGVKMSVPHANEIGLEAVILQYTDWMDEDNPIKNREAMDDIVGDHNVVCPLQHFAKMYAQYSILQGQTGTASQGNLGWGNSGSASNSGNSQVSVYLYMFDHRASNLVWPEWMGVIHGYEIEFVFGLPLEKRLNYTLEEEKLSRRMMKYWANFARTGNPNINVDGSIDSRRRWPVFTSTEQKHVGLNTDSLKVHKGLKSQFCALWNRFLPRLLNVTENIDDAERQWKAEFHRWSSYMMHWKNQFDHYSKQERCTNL
Chain of Cholinesterase (P81908 whole entry): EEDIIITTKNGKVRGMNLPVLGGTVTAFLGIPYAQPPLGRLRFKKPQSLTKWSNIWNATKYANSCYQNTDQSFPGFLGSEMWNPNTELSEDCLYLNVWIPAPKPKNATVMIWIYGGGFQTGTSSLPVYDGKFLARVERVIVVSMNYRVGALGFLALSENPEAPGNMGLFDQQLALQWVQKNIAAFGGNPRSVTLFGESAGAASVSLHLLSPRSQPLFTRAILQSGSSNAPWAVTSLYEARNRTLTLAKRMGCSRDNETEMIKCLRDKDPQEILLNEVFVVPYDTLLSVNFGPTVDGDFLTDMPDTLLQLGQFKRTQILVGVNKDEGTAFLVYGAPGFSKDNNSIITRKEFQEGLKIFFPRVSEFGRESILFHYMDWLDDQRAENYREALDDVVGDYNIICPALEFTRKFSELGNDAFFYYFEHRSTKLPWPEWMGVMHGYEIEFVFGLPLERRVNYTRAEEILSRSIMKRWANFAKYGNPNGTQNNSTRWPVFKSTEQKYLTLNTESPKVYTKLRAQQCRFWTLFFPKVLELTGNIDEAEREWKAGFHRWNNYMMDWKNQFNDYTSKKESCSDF

For the molecule `O=C(CCCCC1CCSS1)NCc1cn(CCCCOc2ccc3cc(-c4ccc(Br)cc4)c(=O)oc3c2)nn1` (configuration not stated), the viability at 10 µM in test [1] stood at 42.6%. The viability at 50 µM in test [2] stood at 47.6%. Moreover, the viability at 0.1 µM in test [3] came out at 34.2%. In addition, the IC50 in test [4], in [5] and in test [8] was more than 100 µM in each case. In [6], the viability at 20 µM amounted to 45%. Moreover, the Activity result in [7] was “Dose-dependent effect”. The viability at 1 µM in test [9] stood at 37.4%. Further, the viability at 5 µM in test [10] came out at 40.5%.
As for `COc1ccc(-c2cc3ccc(OCCCCCn4cc(CNC(=O)CCCCC5CCSS5)nn4)cc3oc2=O)cc1` (configuration not stated), the viability at 10 µM in [1] is 45.5%. In addition, in test [2], the viability at 50 µM came out at 52.8%. Further, the viability at 0.1 µM in test [3] was found to be 34.5%. For the same molecule, the IC50 in test [4], in test [5] and in [8] was more than 100 µM throughout. Further, the viability at 20 µM in test [6] is 49%. In test [7], the Activity entry was “Dose-dependent effect”. Moreover, the viability at 1 µM in test [9] amounted to 37.1%. Besides, in test [10], the viability at 5 µM is 41%.
In the case of `O=C(CCCCC1CCSS1)NCc1cn(CCCCOc2ccc3cc(-c4ccccc4)c(=O)oc3c2)nn1` (configuration not stated), the viability at 10 µM in [1] amounted to 30.5%. For the same molecule, the viability at 50 µM in test [2] worked out at 20.5%. Besides, in test [3], the viability at 0.1 µM came to 38.6%. Besides, the IC50 in [4], in [5] and in [8] was more than 100 µM in each case. Besides, the viability at 20 µM in test [6] is 26%. The viability at 1 µM in test [9] turned out to be 34.8%. Moreover, in test [10], the viability at 5 µM worked out at 32.8%.
In the case of `CC(=O)c1cc2ccc(OCCCCCn3cc(CNC(=O)CCCCC4CCSS4)nn3)cc2oc1=O` (configuration not stated), the viability at 10 µM in [1] came out at 20.8%. Also, in test [2], the viability at 50 µM worked out at 18.2%. The viability at 0.1 µM in test [3] was 28.9%. Further, the IC50 in [4], in test [5] and in [8] was more than 100 µM each time. In addition, the viability at 20 µM in test [6] is 20.7%. For the same molecule, the viability at 1 µM in test [9] stood at 27.4%. The viability at 5 µM in test [10] is 22.2%.
Consider `COc1ccc(-c2cc3ccc(OCCCCn4cc(CNC(=O)CCCCC5CCSS5)nn4)cc3oc2=O)cc1` (configuration not stated), for which the viability at 10 µM in test [1] is 48.6%. In addition, the viability at 50 µM in [2] was 55.3%. In addition, the viability at 0.1 µM in [3] came out at 32.1%. Besides, the concentration for half-maximal inhibition (IC50) in [4], in [5] and in [8] was more than 100 µM throughout. The viability at 20 µM in test [6] was 52.3%. Besides, the Activity entry in [7] was “Dose-dependent effect”. For the same molecule, in [9], the viability at 1 µM was 36.8%. Besides, the viability at 5 µM in test [10] worked out at 44.9%.
`CC(=O)c1cc2ccc(OCCCn3cc(CNC(=O)CCCCC4CCSS4)nn3)cc2oc1=O` (configuration not stated): the viability at 10 µM in test [1] turned out to be 38%. In addition, the viability at 50 µM in [2] came to 40.7%. In test [3], the viability at 0.1 µM stood at 34.6%. The IC50 is more than 100 µM in [4], more than 100 µM in test [5] and 54.6 µM in test [8]. For the same molecule, in test [6], the viability at 20 µM is 39.8%. Also, the Activity entry in test [7] was “Dose-dependent effect”. For the same molecule, in test [9], the viability at 1 µM worked out at 35.5%. The viability at 5 µM in test [10] was found to be 37.5%.
`O=C(CCCCC1CCSS1)NCc1cn(CCCCOc2ccc3ccc(=O)oc3c2)nn1` (configuration not stated): the viability at 10 µM in test [1] amounted to 65.1%. The viability at 50 µM in test [2] is 75.8%. For the same molecule, in test [3], the viability at 0.1 µM worked out at 40.5%. The IC50 in test [4] is more than 100 µM; in test [5], more than 100 µM; in [8] it was 65.5 µM. Moreover, the viability at 20 µM in test [6] is 69.8%. Also, the Activity result in test [7] is “Dose-dependent effect”. Also, the viability at 1 µM in test [9] turned out to be 45.9%. Further, the viability at 5 µM in test [10] was 52.8%.
For the molecule `O=C(CCCCC1CCSS1)NCc1cn(CCCOc2ccc3cc(-c4ccc(Cl)c(Cl)c4)c(=O)oc3c2)nn1` (configuration not stated), the viability at 10 µM in [1] amounted to 49.6%. Besides, the viability at 50 µM in [2] worked out at 54.8%. The viability at 0.1 µM in test [3] came out at 38.1%. Moreover, the IC50 was 73.5 µM in [4], more than 100 µM in test [5] and more than 100 µM in test [8]. Besides, the viability at 20 µM in test [6] amounted to 51.2%. In addition, the Activity entry in test [7] was “Dose-dependent effect”. In addition, in test [9], the viability at 1 µM was 42.4%. Moreover, the viability at 5 µM in [10] worked out at 44.7%.
With `CCOC(=O)c1cc2ccc(OCCCCCn3cc(CNC(=O)CCCCC4CCSS4)nn3)cc2oc1=O` (configuration not stated), the viability at 10 µM in test [1] was found to be 38.3%. In [2], the viability at 50 µM came to 40.7%. Also, in [3], the viability at 0.1 µM came out at 34.4%. In addition, the IC50 in [4] was more than 100 µM; in [5], more than 100 µM; in test [8], 59.7 µM. The viability at 20 µM in test [6] was found to be 39.5%. For the same molecule, the Activity result in test [7] was “Dose-dependent effect”. For the same molecule, in test [9], the viability at 1 µM worked out at 35.1%. The viability at 5 µM in test [10] was 36.4%.
Consider `O=C(CCCCC1CCSS1)NCc1cn(CCCCOc2ccc3cc(-c4ccc(Cl)cc4)c(=O)oc3c2)nn1` (configuration not stated), for which the viability at 10 µM in test [1] stood at 61.8%. Also, the viability at 50 µM in test [2] amounted to 74.9%. The viability at 0.1 µM in [3] amounted to 38.8%. Moreover, the IC50 was 52 µM in test [4], more than 100 µM in test [5] and more than 100 µM in test [8]. The viability at 20 µM in test [6] turned out to be 68.4%. The Activity entry in test [7] is “Dose-dependent effect”. Moreover, the viability at 1 µM in test [9] was found to be 46.2%. Besides, the viability at 5 µM in test [10] is 52%.
As for `O=C(CCCCC1CCSS1)NCc1cn(CCCOc2ccc3cc(C(=O)O)c(=O)oc3c2)nn1` (configuration not stated), the viability at 10 µM in test [1] turned out to be 59.9%. In addition, the viability at 50 µM in [2] came to 73.5%. Besides, the viability at 0.1 µM in test [3] worked out at 43.4%. Moreover, the half-inhibitory concentration (IC50) in test [4], in test [5] and in test [8] was more than 100 µM each time. Also, the viability at 20 µM in test [6] was 66.8%. The Activity result in test [7] was “Dose-dependent effect”. Besides, in test [9], the viability at 1 µM amounted to 52.1%. Moreover, the viability at 5 µM in test [10] came to 57%.
Take `O=c1c(O)c(-c2ccc(O)c(O)c2)oc2cc(O)cc(O)c12` [QUERCETIN]: the viability at 10 µM in [1] is 53.7%. Moreover, the viability at 50 µM in [2] stood at 58.8%. Further, in test [3], the viability at 0.1 µM was found to be 36.2%. Also, the viability at 20 µM in test [6] was determined as 56.9%. For the same molecule, the viability at 1 µM in test [9] was 40.7%. Also, the viability at 5 µM in [10] turned out to be 47.3%.
With `O=C(CCCCC1CCSS1)NCc1cn(CCCOc2ccc3cc(-c4ccccc4)c(=O)oc3c2)nn1` (configuration not stated), the viability at 10 µM in test [1] stood at 29.1%. In addition, the viability at 50 µM in test [2] worked out at 23.1%. Also, the viability at 0.1 µM in [3] amounted to 33.9%. In addition, the IC50 in [4], in test [5] and in test [8] was more than 100 µM in each case. Besides, the viability at 20 µM in [6] came to 27.2%. Moreover, in test [9], the viability at 1 µM is 31.9%. For the same molecule, the viability at 5 µM in test [10] is 29.8%.
`O=C(CCCCC1CCSS1)NCc1cn(CCCCCOc2ccc3cc(-c4ccccc4)c(=O)oc3c2)nn1` (configuration not stated): the viability at 10 µM in test [1] was found to be 26.3%. In addition, the viability at 50 µM in [2] is 17.7%. In addition, the viability at 0.1 µM in [3] was found to be 35.5%. For the same molecule, the IC50 in test [4], in test [5] and in test [8] was more than 100 µM throughout. In addition, the viability at 20 µM in test [6] turned out to be 20.7%. In addition, the viability at 1 µM in [9] was 30.7%. Also, in [10], the viability at 5 µM was 28%.

For orientation: IC50 means the concentration that inhibits the measured activity by half.
